PubChem BioAssay
Results filed as inconclusive are left out.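 How the source made its calls, unless noted: active means viability increase at or above a cutoff of the median across tested compounds plus 3 SD (cut at about 8.5% in these data, passing the limit was not always enough); inconclusive means some gains above the cutoff, reason not given; inactive means the rest.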

Tests used:
[1] = S. cerevisiae growth inhibition in permissive medium (OD615), pilot counter-assay for S. cerevisiae lifespan shortening project, permissive growth control (AID 705;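 active means growth inhibition above 25% in both replicates, a cutoff set 3 SD above the mean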); conditions: OD615, 24 h, at 10 µM, hits give high values
In short: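 Material: engineered DeaD yeast; Compound: one dose 10 µM, DMSO 0.25% final; Detection: absorbance (optical density) at 615 nm; Buffer or medium: permissive raffinose/galactose medium; Timing: 24 h exposure, 30 °C.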

[2] = S. cerevisiae growth inhibition in restrictive medium, OD615, pilot screen, restrictive growth control, yeast lifespan reduction project (AID 706;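 active means growth inhibition above a set limit, 3 SD over mean compound inhibition, in both replicates, cut at about 43% in these data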;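 further: modified DeaD lifespan yeast strain shifted to restrictive glucose medium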); conditions: OD615, 48 h, at 10 µM, hits give high values
In short: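 Buffer or medium: restrictive glucose medium (CSMM-D); test system: modified S. cerevisiae; doses: single dose of 10 µM compound final, 0.25% DMSO; schedule: 48 h compound exposure at 30 °C; detection: absorbance (optical density) measured at 615 nm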

[3] = doxorubicin toxicity protection in MRP-1 cells – H69AR cells, CellTiter-Glo, duplicate, MRP-1 activator project, pilot screen (AID 807); conditions: H69AR viability with doxorubicin, CellTiter-Glo luminescence; at 10 µM; hits give high values;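 further: compound pretreatment 18-22 h then 72 h combined with doxorubicin; 0% = doxorubicin alone and 100% = vehicle without doxorubicin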
[4] = viability of HCT116 without oncogenic beta-catenin – human colon tumor cells, pilot screen (AID 823;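 active means cell viability at or below a set limit in both duplicate runs, the limit being the all-compound median minus 4 SD, cut at about 23% in these data, passing the limit was not always enough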;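 further: 0% = wells killed by 20 µM Hyamine and 100% = untreated DMSO cell wells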); conditions: HCT116 beta-catenin knockout viability, CellTiter-Glo, 60 h; at 10 µM; hits give low values
[5] = viability of PTEN-null HCT116 cells – cell-based, HCT116 clonal line, CellTiter-Glo, pilot screen (AID 824;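 active means viability at or below 27.92% in each of two runs, the all-compound median minus 4 SD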;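 further: 0% = 20 µM Hyamine control and 100% = vehicle cell control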); conditions: HCT116 PTEN-deleted viability, 60 h, at 10 µM, hits give low values
[6] = RAM signaling pathway blockade in yeast – S. cerevisiae, Pdr1DBD-CYC8 efflux-inhibited sensitized strain, primary screen (AID 1298;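 active means RAM network inhibition above 8.4% in each of two replicates, 3 SD over the compound average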;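 further: 0% = DMSO untreated cells without growth and 100% = 10 µM 1-NA-PP1 full growth; higher means more yeast growth rescued from 5-FOA killing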); conditions: S. cerevisiae cbk1-as DSE1-URA3 strain, 5-FOA growth OD615, 2 d; at 50 µM; hits give high values
[7] = RAM pathway blockade in budding yeast – dse1pr::URA3 reporter, 5-FOA selection, pilot screen (AID 869;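 active means inhibition over a set limit, the all-compound mean plus 3 SD, in both replicate runs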;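 further: 0% = DMSO wells with no growth and 100% = 10 µM 1-NA-PP1 with full growth; RAM network block rescues cells from 5-FOA so hits raise OD615 growth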); conditions: S. cerevisiae dse1pr::URA3 5-FOA growth, OD615, 2 d; at 10 µM; hits give high values; strain carries analog-sensitive mutant Cbk1 kinase

CCOC(=O)N1CCN(C(=O)c2ccc(N3C(=O)c4ccccc4C3=O)cc2)CC1
inactive: growth inhibition [1] -3.96% | growth inhibition [2] -15.2% | viability increase [3] -2.58% | viability [4] 99% | viability [5] 93.6% | RAM network inhibition [6] 4.06%

CN(C(=O)c1ccccc1C(=O)c1ccccc1)C1CCS(=O)(=O)C1 (configuration not stated)
inactive: growth inhibition [1] -8.28% | growth inhibition [2] 3.21% | viability increase [3] -1.54% | viability [4] 96.6% | viability [5] 95.4% | inhibition [7] -0.06% | RAM network inhibition [6] 1.85%

COc1ccccc1CCNC(=O)CSc1nc(-c2ccco2)cc(C(F)(F)F)n1
inactive: growth inhibition [1] -13.3% | growth inhibition [2] -5.15% | viability increase [3] -1.65% | viability [4] 102% | viability [5] 93.7% | RAM network inhibition [6] 6.42%

CC1(C)CC(=O)C(=CN2CCN(C(=O)c3ccco3)CC2)C(=O)C1
inactive: growth inhibition [1] -20.6% | growth inhibition [2] -9.23% | viability increase [3] 0.72% | viability [4] 100% | viability [5] 90.3% | inhibition [7] 2.93% | RAM network inhibition [6] 3.19%

Cc1nnc(Sc2nc3c(c(=O)[nH]c(=O)n3C)n2Cc2ccccc2Cl)s1
inactive: growth inhibition [1] -9.12% | growth inhibition [2] -9.02% | viability increase [3] -2.89% | viability [4] 96.8% | viability [5] 90.5% | inhibition [7] 1.07% | RAM network inhibition [6] 2.84%

Cc1noc(C)c1S(=O)(=O)N(CC(=O)N1CCc2ccccc21)c1ccc(C(C)C)cc1
inactive: growth inhibition [1] -4.56% | growth inhibition [2] -7.38% | viability increase [3] -5.04% | viability [4] 86.7% | viability [5] 82.5% | inhibition [7] 1.3% | RAM network inhibition [6] 5.36%

O=C(CSc1nc2c([nH]c3ccccc32)c(=O)n1-c1ccccc1)N1CCOCC1
inactive: growth inhibition [1] -7.05% | growth inhibition [2] -18.6% | viability increase [3] -6.19% | viability [4] 93.6% | viability [5] 87% | RAM network inhibition [6] 5.28%

O=C(CSc1nc2c(cnn2-c2ccc(F)cc2)c(=O)[nH]1)N1CCCCC1
inactive: growth inhibition [1] -8.1% | growth inhibition [2] 7.12% | viability increase [3] -3.71% | viability [4] 91.7% | viability [5] 84.7% | inhibition [7] 2.99% | RAM network inhibition [6] 1.77%

COc1ccc(C2N(c3cc(Cl)ccc3OC)C(=O)C3CCCN32)cc1 (configuration not stated)
inactive: growth inhibition [1] 2.4% | growth inhibition [2] -1.37% | viability increase [3] -1.89% | viability [4] 106% | viability [5] 96.9% | inhibition [7] 1.01% | RAM network inhibition [6] -0.42%

CSc1ccc(C2NC(=O)c3c(sc4c3CCN(C)C4)N2)cc1 (configuration not stated)
inactive: growth inhibition [1] -13.2% | growth inhibition [2] -0.305% | viability increase [3] -2.7% | viability [4] 78.2% | viability [5] 92.5% | inhibition [7] -0.285% | RAM network inhibition [6] 4.99%

CCSc1nnc(Cc2cc(=O)[nH]c(=O)[nH]2)n1-c1ccc(F)cc1
inactive: growth inhibition [1] -5.83% | growth inhibition [2] -10.5% | viability increase [3] 0.38% | viability [4] 104% | viability [5] 100% | inhibition [7] 0.9% | RAM network inhibition [6] 1.04%

COc1ccc(-c2nc(CS(=O)CC(=O)NCc3ccc(Cl)cc3)c(C)o2)cc1 (configuration not stated)
inactive: growth inhibition [1] -11.9% | growth inhibition [2] 4.36% | viability increase [3] 0.16% | viability [4] 72.4% | viability [5] 79.9% | RAM network inhibition [6] 7.34%

CCCC(=O)N=c1sc2cccc(F)c2n1C
inactive: growth inhibition [1] -9.43% | growth inhibition [2] -11.1% | viability increase [3] -2.75% | viability [4] 99% | viability [5] 93.2% | inhibition [7] 0.795% | RAM network inhibition [6] 5.05%

O=C(CSc1nc2ccccc2o1)NCc1ccc2c(c1)OCO2
inactive: growth inhibition [1] -8.6% | growth inhibition [2] -2.3% | viability increase [3] 4.28% | viability [4] 94.8% | viability [5] 83.9% | RAM network inhibition [6] 2.68%

NC(=O)c1ccc(N2CCCCC2)c(N2C(=O)C3C4C=CC(C4)C3C2=O)c1 (configuration not stated)
inactive: growth inhibition [1] 0.39% | growth inhibition [2] -4.49% | viability increase [3] -2.98% | viability [4] 101% | viability [5] 92.6% | inhibition [7] 0.92% | RAM network inhibition [6] 3.75%

CN(C)c1nc2ccc(OCCN3CCCCC3)cc2s1
inactive: growth inhibition [1] -10.8% | growth inhibition [2] 0.795% | viability increase [3] -0.48% | viability [4] 93% | viability [5] 94.3% | RAM network inhibition [6] 4.76%

CC(=O)c1cccc(NC(=O)CCS(=O)(=O)c2cccc3nonc23)c1
inactive: growth inhibition [1] -9.88% | growth inhibition [2] -7.91% | viability increase [3] -3.46% | viability [4] 93.5% | viability [5] 93.2% | RAM network inhibition [6] 3.02%

Cc1ccc2oc(=O)c3cnn(CC(=O)NCCc4ccsc4)c3c2c1
inactive: growth inhibition [1] 3.75% | growth inhibition [2] -1.42% | viability increase [3] -2.89% | viability [4] 90.7% | viability [5] 85.7% | RAM network inhibition [6] 3.42%

O=C(c1ccc(CS(=O)(=O)c2c(Cl)cccc2Cl)o1)N1CCCC1
inactive: growth inhibition [1] -1.83% | growth inhibition [2] -21% | viability increase [3] -1.96% | viability [4] 103% | viability [5] 93.2% | inhibition [7] 2.21% | RAM network inhibition [6] -0.84%

CCOC(=O)N(C)OC(=O)Nc1ccc(Cl)c(Cl)c1
inactive: growth inhibition [1] -17.1% | growth inhibition [2] -20.5% | viability increase [3] -0.16% | viability [4] 95.6% | viability [5] 90.8% | inhibition [7] 0.52% | RAM network inhibition [6] 5.93%
